Measured values published in ChEMBL document CHEMBL4396871, “Leveraging a Low-Affinity Diazaspiro Orthosteric Fragment to Reduce Dopamine D3 Receptor (D3R) Ligand Promiscuity across Highly Conserved Aminergic G-Protein-Coupled Receptors (GPCRs)” (J Med Chem, 2019).

Assays:
[1] = target: T1, Sodium-dependent noradrenaline transporter (Homo sapiens, UniProt P23975); assay: Displacement of [3H]-nisoxetine from recombinant human NET stably expressed in HEK cells at 10 uM measured after 90 mins by microbeta scintillation counting method relative to control; format: cell-based
Outline: (§1)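 Primary screen at 10 μM compound, expressed as % receptor inhibition, from at least three experiments.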

[2] = target: Muscarinic acetylcholine receptor M2 (Homo sapiens) (UniProt P08172); assay: Displacement of [3H]-QNB/[3H]-NMS from human muscarinic M2 receptor expressed in stable CHO cells at 10 uM after 90 mins by microbeta scintillation counting method relative to control; format: cell-based; outline: as §1
[3] = target: T2, 5-hydroxytryptamine receptor 1B (Homo sapiens, UniProt P28222); assay: Displacement of [3H]-5-CT from recombinant human 5HT1B receptor stably expressed in HEK cell membranes measured after 90 mins by microbeta scintillation counting method
D2 dopamine receptor = D2 dopamine receptor (Homo sapiens, UniProt P14416); assay: Displacement of [3H]N-methylspiperone from recombinant human D2 receptor stably expressed in fibroblast measured after 90 mins by microbeta scintillation counting method
Histamine H3 receptor = Histamine H3 receptor (Homo sapiens, UniProt Q9Y5N1); assay: Displacement of [3H]-alpha-methylhistamine from human histamine H3 receptor stably expressed in HEK Flp-In cells at 10 uM after 90 mins by microbeta scintillation counting method relative to control; format: cell-based; outline: as §1
D(1B) dopamine receptor = D(1B) dopamine receptor (Homo sapiens, UniProt P21918); assay: Displacement of [3H]-SCH23390 from recombinant human D5 receptor transiently expressed in HEK cell membranes measured after 90 mins by microbeta scintillation counting method
[4] = target: Muscarinic acetylcholine receptor M4 (Homo sapiens, UniProt P08173); assay: Displacement of [3H]-QNB/[3H]-NMS from human muscarinic M4 receptor expressed in stable CHO cells after 90 mins by microbeta scintillation counting method; format: cell-based
[5] = target: 5-hydroxytryptamine receptor 2C (Homo sapiens) (UniProt P28335); assay: Displacement of [3H]-mesulergine from recombinant human 5HT2C receptor transiently expressed in HEKT cell membranes at 10 uM measured after 90 mins by microbeta scintillation counting method relative to control; outline: as §1
[6] = target: 5-hydroxytryptamine receptor 7 (Homo sapiens, UniProt P34969); assay: Displacement of [3H]-LSD from recombinant human 5HT7A receptor stably expressed in HEK cell membranes at 10 uM measured after 90 mins by microbeta scintillation counting method relative to control; outline: as §1
[7] = target: T2, 5-hydroxytryptamine receptor 1B; assay: Displacement of [3H]-5-CT from recombinant human 5HT1B receptor stably expressed in HEK cell membranes at 10 uM measured after 90 mins by microbeta scintillation counting method relative to control; outline: as §1
[8] = target: Sodium-dependent serotonin transporter (Homo sapiens, UniProt P31645); assay: Displacement of [3H]-citalopram from recombinant human SERT stably expressed in HEK cells measured after 90 mins by microbeta scintillation counting method; format: cell-based
[9] = target: Alpha-2B adrenergic receptor (Homo sapiens, UniProt P18089); assay: Displacement of [3H]-rauwolscine from recombinant human alpha2B adrenergic receptor transiently expressed in HEKT cells at 10 uM measured after 90 mins by microbeta scintillation counting method relative to control; format: cell-based; details: probe [3H]-rauwolscine
[10] = target: T1, Sodium-dependent noradrenaline transporter; assay: Displacement of [3H]-nisoxetine from recombinant human NET stably expressed in HEK cells measured after 90 mins by microbeta scintillation counting method; format: cell-based

T2 sequence (P28222 whole entry): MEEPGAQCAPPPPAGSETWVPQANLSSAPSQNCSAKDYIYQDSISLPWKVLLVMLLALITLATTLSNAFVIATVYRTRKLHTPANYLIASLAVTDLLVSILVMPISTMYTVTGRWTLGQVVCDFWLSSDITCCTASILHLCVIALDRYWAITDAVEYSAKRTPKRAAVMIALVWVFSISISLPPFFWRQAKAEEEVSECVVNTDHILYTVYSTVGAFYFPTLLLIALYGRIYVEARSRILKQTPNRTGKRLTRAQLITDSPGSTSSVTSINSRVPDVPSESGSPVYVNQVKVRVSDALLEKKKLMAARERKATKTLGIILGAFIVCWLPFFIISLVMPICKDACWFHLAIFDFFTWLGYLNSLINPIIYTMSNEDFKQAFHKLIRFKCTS
T1 sequence (P23975 whole entry): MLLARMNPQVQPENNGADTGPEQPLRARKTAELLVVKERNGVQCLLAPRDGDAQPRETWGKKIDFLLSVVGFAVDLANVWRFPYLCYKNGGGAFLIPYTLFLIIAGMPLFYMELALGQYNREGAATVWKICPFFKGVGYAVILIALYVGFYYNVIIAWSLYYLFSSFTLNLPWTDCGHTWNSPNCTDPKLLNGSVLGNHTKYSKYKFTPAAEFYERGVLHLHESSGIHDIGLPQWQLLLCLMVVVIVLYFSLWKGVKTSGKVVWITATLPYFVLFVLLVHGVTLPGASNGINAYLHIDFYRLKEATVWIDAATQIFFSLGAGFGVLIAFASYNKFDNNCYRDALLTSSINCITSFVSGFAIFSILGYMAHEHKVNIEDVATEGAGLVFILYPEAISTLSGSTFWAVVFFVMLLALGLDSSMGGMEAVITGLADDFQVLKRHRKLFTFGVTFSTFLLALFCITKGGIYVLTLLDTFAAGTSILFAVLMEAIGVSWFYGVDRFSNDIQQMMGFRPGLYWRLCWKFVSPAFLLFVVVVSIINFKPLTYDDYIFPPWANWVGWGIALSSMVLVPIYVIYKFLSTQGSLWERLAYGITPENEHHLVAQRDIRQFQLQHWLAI
5-hydroxytryptamine receptor 7, sequence (P34969 whole entry): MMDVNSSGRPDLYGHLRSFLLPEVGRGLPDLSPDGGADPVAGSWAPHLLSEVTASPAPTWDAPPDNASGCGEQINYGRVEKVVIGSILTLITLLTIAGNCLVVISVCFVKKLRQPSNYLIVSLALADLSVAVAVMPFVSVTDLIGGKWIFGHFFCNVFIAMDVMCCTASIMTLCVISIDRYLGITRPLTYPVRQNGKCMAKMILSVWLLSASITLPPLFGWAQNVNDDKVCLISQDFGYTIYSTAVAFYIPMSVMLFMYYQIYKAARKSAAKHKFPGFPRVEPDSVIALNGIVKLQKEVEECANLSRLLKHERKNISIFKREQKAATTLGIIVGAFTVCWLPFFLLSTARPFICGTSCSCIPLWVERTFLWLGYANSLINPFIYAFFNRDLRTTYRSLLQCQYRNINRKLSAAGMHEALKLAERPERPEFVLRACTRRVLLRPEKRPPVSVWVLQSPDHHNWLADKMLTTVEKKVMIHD
Muscarinic acetylcholine receptor M2 (Homo sapiens), sequence (P08172 whole entry): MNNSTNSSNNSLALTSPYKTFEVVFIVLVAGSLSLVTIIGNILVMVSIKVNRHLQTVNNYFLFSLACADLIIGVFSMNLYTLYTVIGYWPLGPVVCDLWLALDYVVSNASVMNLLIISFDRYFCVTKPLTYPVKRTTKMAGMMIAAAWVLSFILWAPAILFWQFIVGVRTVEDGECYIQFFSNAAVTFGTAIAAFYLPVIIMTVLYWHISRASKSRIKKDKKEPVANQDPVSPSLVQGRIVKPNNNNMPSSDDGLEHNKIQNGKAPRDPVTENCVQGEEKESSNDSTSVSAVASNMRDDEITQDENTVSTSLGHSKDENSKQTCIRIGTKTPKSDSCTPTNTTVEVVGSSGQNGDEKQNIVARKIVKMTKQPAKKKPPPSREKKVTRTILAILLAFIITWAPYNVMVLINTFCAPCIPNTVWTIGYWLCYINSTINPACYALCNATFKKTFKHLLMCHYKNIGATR
Muscarinic acetylcholine receptor M4, sequence (P08173 whole entry): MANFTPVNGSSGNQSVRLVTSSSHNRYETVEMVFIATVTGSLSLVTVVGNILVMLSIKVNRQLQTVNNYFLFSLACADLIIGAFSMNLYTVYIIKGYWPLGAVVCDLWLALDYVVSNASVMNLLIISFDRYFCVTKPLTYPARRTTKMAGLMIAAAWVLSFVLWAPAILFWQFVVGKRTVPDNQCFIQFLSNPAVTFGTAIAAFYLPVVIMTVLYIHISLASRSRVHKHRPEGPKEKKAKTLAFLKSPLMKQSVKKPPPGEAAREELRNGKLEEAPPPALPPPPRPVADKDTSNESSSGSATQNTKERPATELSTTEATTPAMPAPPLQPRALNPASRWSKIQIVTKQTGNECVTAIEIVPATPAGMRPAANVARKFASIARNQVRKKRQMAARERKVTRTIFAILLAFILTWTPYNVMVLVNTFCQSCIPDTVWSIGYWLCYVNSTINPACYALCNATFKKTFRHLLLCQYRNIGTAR
Alpha-2B adrenergic receptor, sequence (P18089 whole entry): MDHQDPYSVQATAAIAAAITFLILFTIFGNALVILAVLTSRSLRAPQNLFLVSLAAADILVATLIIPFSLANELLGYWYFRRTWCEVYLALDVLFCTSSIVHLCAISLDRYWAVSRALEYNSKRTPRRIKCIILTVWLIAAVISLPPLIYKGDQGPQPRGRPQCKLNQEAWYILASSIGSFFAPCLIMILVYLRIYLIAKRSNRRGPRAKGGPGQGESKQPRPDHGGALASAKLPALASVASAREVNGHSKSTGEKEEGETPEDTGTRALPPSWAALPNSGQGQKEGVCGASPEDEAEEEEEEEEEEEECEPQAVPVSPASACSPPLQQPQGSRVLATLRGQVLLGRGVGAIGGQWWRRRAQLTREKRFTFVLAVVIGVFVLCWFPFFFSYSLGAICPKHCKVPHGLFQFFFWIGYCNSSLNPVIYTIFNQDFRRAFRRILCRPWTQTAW
Histamine H3 receptor, sequence (Q9Y5N1 whole entry): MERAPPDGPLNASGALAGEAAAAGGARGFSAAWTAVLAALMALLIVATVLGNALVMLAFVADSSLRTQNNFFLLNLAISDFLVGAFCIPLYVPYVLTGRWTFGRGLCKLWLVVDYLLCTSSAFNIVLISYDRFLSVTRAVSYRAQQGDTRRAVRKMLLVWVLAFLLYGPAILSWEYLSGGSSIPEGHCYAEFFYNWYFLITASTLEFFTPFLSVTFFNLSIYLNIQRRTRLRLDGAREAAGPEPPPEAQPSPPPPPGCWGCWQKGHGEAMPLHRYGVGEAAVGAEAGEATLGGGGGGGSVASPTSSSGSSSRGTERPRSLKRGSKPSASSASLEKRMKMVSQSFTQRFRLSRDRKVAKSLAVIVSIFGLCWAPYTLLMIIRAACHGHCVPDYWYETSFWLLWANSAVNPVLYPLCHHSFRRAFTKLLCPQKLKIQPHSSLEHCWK
D2 dopamine receptor, sequence (P14416 whole entry): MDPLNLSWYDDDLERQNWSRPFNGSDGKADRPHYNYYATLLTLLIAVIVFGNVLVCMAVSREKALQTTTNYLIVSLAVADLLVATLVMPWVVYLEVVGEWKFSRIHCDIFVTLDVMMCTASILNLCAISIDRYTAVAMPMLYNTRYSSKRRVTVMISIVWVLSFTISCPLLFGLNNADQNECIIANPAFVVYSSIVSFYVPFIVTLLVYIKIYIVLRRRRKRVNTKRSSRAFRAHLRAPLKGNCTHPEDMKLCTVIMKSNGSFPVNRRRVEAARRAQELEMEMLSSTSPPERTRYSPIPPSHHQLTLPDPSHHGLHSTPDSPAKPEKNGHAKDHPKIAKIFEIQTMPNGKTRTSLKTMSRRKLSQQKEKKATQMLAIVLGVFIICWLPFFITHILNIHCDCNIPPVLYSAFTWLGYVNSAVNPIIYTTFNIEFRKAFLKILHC
D(1B) dopamine receptor, sequence (P21918 whole entry): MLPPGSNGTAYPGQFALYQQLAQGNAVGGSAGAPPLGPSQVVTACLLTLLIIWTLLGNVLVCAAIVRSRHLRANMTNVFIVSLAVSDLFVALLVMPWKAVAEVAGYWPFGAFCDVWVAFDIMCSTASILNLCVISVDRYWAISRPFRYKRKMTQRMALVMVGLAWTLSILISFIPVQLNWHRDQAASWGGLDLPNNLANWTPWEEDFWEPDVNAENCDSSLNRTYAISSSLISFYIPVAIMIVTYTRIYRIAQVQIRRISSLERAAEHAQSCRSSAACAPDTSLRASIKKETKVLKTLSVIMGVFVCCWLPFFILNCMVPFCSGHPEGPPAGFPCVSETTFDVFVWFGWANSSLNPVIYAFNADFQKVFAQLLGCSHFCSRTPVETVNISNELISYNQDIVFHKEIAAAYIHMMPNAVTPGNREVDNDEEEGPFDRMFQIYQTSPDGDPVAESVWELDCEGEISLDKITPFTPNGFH
Sodium-dependent serotonin transporter, sequence (P31645 whole entry): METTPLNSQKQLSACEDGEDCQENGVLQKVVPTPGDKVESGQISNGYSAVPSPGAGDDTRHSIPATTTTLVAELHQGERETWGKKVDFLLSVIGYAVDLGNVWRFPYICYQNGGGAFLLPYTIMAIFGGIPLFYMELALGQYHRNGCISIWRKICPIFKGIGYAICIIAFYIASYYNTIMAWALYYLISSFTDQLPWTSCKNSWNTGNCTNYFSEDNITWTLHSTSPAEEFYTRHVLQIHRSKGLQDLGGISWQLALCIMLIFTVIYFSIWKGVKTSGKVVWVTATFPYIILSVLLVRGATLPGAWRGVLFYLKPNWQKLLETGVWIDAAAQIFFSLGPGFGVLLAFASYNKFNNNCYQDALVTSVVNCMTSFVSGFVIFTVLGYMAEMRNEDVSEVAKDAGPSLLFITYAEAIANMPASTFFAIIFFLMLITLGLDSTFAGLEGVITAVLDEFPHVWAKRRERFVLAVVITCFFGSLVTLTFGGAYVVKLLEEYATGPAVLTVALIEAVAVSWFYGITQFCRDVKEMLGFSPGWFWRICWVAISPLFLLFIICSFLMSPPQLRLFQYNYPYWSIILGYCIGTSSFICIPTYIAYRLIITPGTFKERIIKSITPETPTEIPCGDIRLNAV

Row | SMILES | inhibition [1] [%] | inhibition [2] [%] | Ki [3] [nM] | Ki (D2 dopamine receptor) [nM] | inhibition (Histamine H3 receptor) [%] | Ki (D(1B) dopamine receptor) [nM] | Ki [4] [nM] | inhibition [5] [%] | inhibition [6] [%] | inhibition [7] [%] | Ki [8] [nM] | inhibition at […], 10 µM [9] [%] | Ki [10] [nM]
1 | COc1ccccc1N1CCN(CCCSc2nnc(-c3ccccc3)n2C)CC1 | < 50 | < 50 | 2030 | 577 | < 50 | 3020 |  |  |  |  |  |  | 
2 | COc1ccccc1N1CCC2(CCN(CCCSc3nnc(-c4ccccc4)n3C)CC2)CC1 |  |  |  |  |  |  | 590 | < 50 | < 50 | < 50 | 295 | < 50 | 931
